Compound activity deposited in PubChem by several laboratories.
An excerpt weighted towards active compounds, which were near 4.7% of everything screened.
RGS4 pot = RGS4 potentiators or activators, primary screen, cell-based, HEK293 M3R inducible RGS4, calcium flux; carbachol calcium flux Fluo4; active compounds read low; B-score at 10 µM; actives 0.92% (n = 310,000); AID 463111, 2010;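 active = B-score of the integrated calcium signal more than 4 SD below the library mean, with starting fluorescence not abnormally high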;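 also: negative B-score means reduced calcium response which marks RGS4 activation or potentiation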
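System – HEK293 FlpIn-TREx cells, stable M3R, doxycycline-inducible RGS4 · Reagent – ECmax carbachol challenge · Times – compound preincubation 20 min at room temperature before agonist · Technique – Fluo4 fluorescence kinetic imaging of calcium · Measure – B score of integrated Fluo4 ratio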
MrgX1 ag = agonists of human MrgX1 receptor, primary screen, HEK293 cells, Fluo-4 calcium flux. Mas-related G-protein coupled receptor member X1 (Homo sapiens), Q96LB2. Fluo-4 calcium fluorescence, agonist mode; active compounds read high. B-score at 10 µM. actives 0.44% (n = 310,000). AID 588627, 2011;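 active = calcium response B-score plate-corrected fluorescence ratio at least 3 library SD, with starting fluorescence B-score inside 5 SD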
Target sequence (Q96LB2 whole entry, looked up): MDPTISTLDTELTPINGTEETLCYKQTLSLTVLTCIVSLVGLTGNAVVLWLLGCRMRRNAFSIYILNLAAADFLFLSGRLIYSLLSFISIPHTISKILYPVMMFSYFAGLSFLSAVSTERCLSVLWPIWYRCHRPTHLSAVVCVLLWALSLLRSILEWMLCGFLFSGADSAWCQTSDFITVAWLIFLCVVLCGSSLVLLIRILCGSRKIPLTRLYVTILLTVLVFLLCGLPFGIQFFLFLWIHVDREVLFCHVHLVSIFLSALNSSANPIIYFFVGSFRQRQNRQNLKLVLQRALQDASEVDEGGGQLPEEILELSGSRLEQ
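times = overnight plating, then 30 min 37 °C plus 30 min room-temperature dye loading | assay system = stable human MrgX1 HEK293 cell line | input = fifteen thousand cells per well | signal = kinetic calcium dye fluorescence, Fluo-4 NW | dosing = compound delivered in addition one of three | read-out = B-scored fluorescence response ratio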
MrgX1 antag = antagonists of human MrgX1 receptor, primary screen, HEK293 cells, Fluo-4 calcium flux. BAM8-22 antagonism; active compounds read low. B-score at 10 µM. actives 1.3% (n = 310,000);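 active = calcium-response B-score plate-corrected more than 3 library SD below zero, starting fluorescence within 5 deviations, no agonist response on first addition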;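 also: peak minus trough fluorescence over baseline after final BAM8-22 challenge near maximal dose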
MrgX1 PAM = positive allosteric modulators of MrgX1, primary screen, HEK293 cells, Fluo-4 calcium flux; Mas-related G-protein coupled receptor member X1 (Homo sapiens), Q96LB2; FDSS; active compounds read high; B-score at 10 µM; actives 0.63% (n = 310,000);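 active = plate-corrected calcium response at least 3 library SD above typical, normal starting fluorescence, not activating the receptor alone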;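 also: compound read alongside a low EC10 to EC30 dose of BAM8-22 agonist; peak minus trough fluorescence over baseline measured at the second addition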
KCC2 mod = KCC2 cotransporter modulators, thallium flux, primary screen, cell-based, HEK293 KCC2, FluoZin-2 fluorescence, MLSMR | AID 1456, 2008 | actives 2.2% (n = 190,000) | Solute carrier family 12 member 5 (Homo sapiens), Q9H2X9 | B-score of Tl+ flux slope (higher = more flux/activation; lower = inhibition) at 10 µM | KCC2 cells, thallium flux FluoZin-2 fluorescence;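 active = thallium flux slope and its plate-corrected score both differing from the plate sample mean at a set confidence after two filtering rounds, in either direction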;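 also: slope of fluorescence scaled to starting intensity during 10 to 20 s after thallium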
RGS4 inh = RGS4 inhibitors, primary screen, cell-based, HEK293 M3R inducible RGS4, calcium flux; Fluo-4 calcium flux; active compounds read high; triggered by carbachol at its EC20; AID 463165, 2010; actives 0.45% (n = 310,000); B-score at 10 µM; Regulator of G-protein signaling 4 (Homo sapiens), P49798;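 active = B-score, a plate-corrected calcium signal, over three deviations above library mean, with baseline fluorescence within five deviations of library mean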;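 also: RGS4 expression induced by doxycycline in cells with stable M3 receptor; B-score is computed from the integrated fluorescence ratio over baseline after carbachol; higher B-score means a larger calcium signal and so more RGS4 inhibition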
* marks the source's active call; other numbers are inactive results; i = inactive; x = no result shown.

SMILES	RGS4 pot	MrgX1 ag	MrgX1 antag	MrgX1 PAM	KCC2 mod	RGS4 inh
COc1ccc(N(C(=O)c2snc(C(N)=O)c2N)C(C(=O)NCC2CCCO2)c2ccc3ncccc3c2)cc1OC (centres undefined)	i	i	i	i	x	i
Cc1nn(CC(=O)N2CCN(Cc3ccccc3)CC2)c(=O)c2ccccc12	i	i	i	6.9*	-0.83	i
CCCCC(O)(c1ccc(F)cc1)C(CN1CCOCC1)c1ccc(Cl)cc1 (centres undefined)	i	i	i	i	x	i
Cc1ccc(N(C(=O)CNC(=O)c2ccco2)C(C(=O)NCC2CCCO2)c2ccccc2)c(C)c1 (centres undefined)	i	i	i	i	x	i
CCc1ccccc1N1CC(C(=O)Nc2cc(C)on2)CC1=O (centres undefined)	i	i	i	i	x	i
CCSc1nc2ccccc2n1CCC(=O)O	i	i	i	i	-0.57	i
c1csc(-c2ccc3ccccc3n2)c1	i	i	i	i	-0.015	i
C/C(=N/Nc1ccc([N+](=O)[O-])cc1)c1c[nH]c2ccccc12	i	i	-4.9*	i	x	i
COc1ccccc1C(=O)NCCC(=O)N(C)CC(=O)Nc1ccc(C)cc1	i	i	-5.2*	i	x	i
CC[C@H]1CC2CN3CCc4c([nH]c5c([C@H]6C[C@H]7[C@H](CC)CN(C)[C@@H](Cc8c6[nH]c6ccccc86)[C@H]7C(=O)OC)c(OC)ccc45)C(C(=O)OC)(C2)C13	i	i	i	i	x	8.8*
CCCn1c(C(C)Nc2nc(-c3ccc(C)cc3)cs2)nc2ccccc21 (centres undefined)	i	i	i	i	x	i
CCC(C)NC(=O)c1ccc(CN2CCc3ccccc3C2)cc1 (centres undefined)	-7.5*	i	i	i	x	i
C#CCOCCOCCOCCNc1nc(N2CCN(C(=O)CCCCCCCCCCNC(=O)Cn3cc(CCCCCN)nn3)CC2)nc(N2CCN(C(=O)CCCCCCCCCCNC(=O)[C@@H]([C@H](C)O)n3cc(C)nn3)CC2)n1	x	i	i	11*	x	x
O=S(=O)(/N=C(\Nc1ccc(F)cc1)C(F)(F)F)c1ccccc1	i	i	i	i	x	i
CC(C)(C)c1ccc(C2=CSC3=NCCN23)cc1	i	i	i	i	x	i
CC1CCN(C(=O)CSc2ccc(-c3cccc([N+](=O)[O-])c3)nn2)CC1	i	i	i	i	0.027	i
O=C(Nc1ccccc1Cc1ccccc1)c1oc2ccccc2c1COc1ccccc1	i	i	-5.5*	i	0.37	i
C=C(C)CNC(=S)N/N=C(\C)c1ccc(Cl)s1	i	i	-6.1*	i	13*	i
O=C(CCCn1c(=S)[nH]c2cc3c(cc2c1=O)OCO3)NCCc1ccccc1Cl	i	i	i	i	x	i
O=C(Nc1ccc(C(O)(C(F)(F)F)C(F)(F)F)cc1)c1ccc(Cl)c([N+](=O)[O-])c1	-8.8*	i	i	i	-0.15	i
CC1(c2ccc(OC(F)F)cc2)NC(=O)N(CC(=O)Nc2cccc(F)c2)C1=O (centres undefined)	i	i	-6.2*	i	x	i
Cc1ccc(C(=O)NC2CCCN(c3ccc(C(F)(F)F)cn3)C2)cn1 (centres undefined)	i	i	i	i	x	i
COc1ccc(/C=N\NC(=S)SCN2C(=O)C3CCC(C)(C2=O)C3(C)C)cc1 (centres undefined)	i	i	i	i	14*	i
CCc1ccc(CNC(=O)c2cc3c(C)nc4ccccc4c3o2)cc1	i	i	i	i	-0.048	i
CCn1c(=S)[nH]c2c(c1=O)C(C)(C)Cc1ccccc1-2	i	x	x	x	151*	i
Cc1ccc(CN2C(=O)CCC2C(=O)NCCc2ccccc2)cc1 (centres undefined)	i	i	i	i	x	i
O=C(COc1ccc(Cl)cc1Cl)Nc1ccccc1F	-7.2*	i	i	i	x	i
CCCCOP(=O)(c1ccc(N(C)C)cc1)C(Nc1ccccc1)c1ccccc1 (centres undefined)	-7.3*	i	i	i	-0.6	i
